ChEMBL document CHEMBL3352534, “A prodrug strategy for the oral delivery of a poorly soluble HCV NS5B thumb pocket 1 polymerase inhibitor using self-emulsifying drug delivery systems (SEDDS)” (Bioorg Med Chem Lett, 2015)
In brackets after ≈: the same amount, converted by molar mass.

How the values were obtained:
Liver microsome [1] = assay: Prodrug conversion in human liver microsomes assessed as half life
Liver microsome [2] = assay: Prodrug conversion in rat liver microsomes assessed as half life
[3] = Prodrug conversion in simulated intestinal fluid assessed as half life; assay type: ADME; details: simulated gi fluid
How it was run: (§1)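 Incubations used 2 µM compound at 37 °C in either SGF (0.2% NaCl/HCl, pH 1.2, pepsin 3.2 mg/mL) or SIF (KH2PO4/NaOH, pH 7.5, pancreatin 10 mg/mL). Samples were quenched 1:2 with acetonitrile/methanol 1:1 and analysed by HPLC. t1/2 = 0.693/first-order disappearance rate.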

[4] = Prodrug conversion in simulated gastric fluid assessed as half life; assay type: ADME; details: simulated gi fluid; how it was run: as §1
Plasma [5] = assay: Prodrug conversion in human plasma assessed as half life
[6] = Prodrug conversion in human intestinal microsomes assessed as half life
Plasma [7] = assay: Prodrug conversion in rat plasma assessed as half life; assay type: ADME, cell-free
How it was run: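 Rat plasma (from centrifuged whole blood) was incubated with 2 µM compound at 37 °C. Samples were quenched 1:3 with acetonitrile/methanol 1:1, centrifuged and analysed by HPLC-PDA. Half-life was taken as 0.693/first-order rate of loss of the starting compound.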

Intestine = assay: Prodrug conversion in rat intestinal microsomes assessed as half life
Rattus norvegicus [8] = assay: Cmax in rat plasma assessed as (E)-3-(4-(1-(2-(5-chloropyrimidin-2-yl)-3-cyclopentyl-1-methyl-1H-indole-6-carboxamido)cyclobutanecarboxamido)-2-ethoxyphenyl)acrylic acid at 10 mg/kg, po using 10.6% PEG400, 5.4% Cremophor EL, 2.6% Labrasol, 1.4% Capmul MCM in water (80%) vehicle; assay type: ADME, organism-based; parameters: dose 10 mg/kg, route oral; details: in vivo
How it was run: (§2)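 Fasted rats were given a single 10 mg/kg oral dose, with n = 3 per dose and route. Plasma was extracted by solid-phase extraction. Analysis used HPLC with diode-array UV (200–400 nm, peak height at best S/N) or LC/MS. Calibration standards were made in blank plasma, with LOQ 7–14 ng/mL. Parameters came from noncompartmental analysis.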

Rattus norvegicus [9] = assay: AUC in rat plasma assessed as (E)-3-(4-(1-(2-(5-chloropyrimidin-2-yl)-3-cyclopentyl-1-methyl-1H-indole-6-carboxamido)cyclobutanecarboxamido)-2-ethoxyphenyl)acrylic acid at 10 mg/kg, po using 10.6% PEG400, 5.4% Cremophor EL, 2.6% Labrasol, 1.4% Capmul MCM in water (80%) vehicle; assay type: ADME, organism-based; parameters: dose 10 mg/kg, route oral; details: in vivo; how it was run: as §2
[10] = Cmax in rat plasma at 10 mg/kg, po using 10.6% PEG400, 5.4% Cremophor EL, 2.6% Labrasol, 1.4% Capmul MCM in water (80%) vehicle; assay type: ADME, organism-based; parameters: dose 10 mg/kg, route oral; details: plasma; how it was run: as §2
[11] = AUC in rat plasma at 10 mg/kg, po using 10.6% PEG400, 5.4% Cremophor EL, 2.6% Labrasol, 1.4% Capmul MCM in water (80%) vehicle; assay type: ADME, organism-based; parameters: dose 10 mg/kg, route oral; details: plasma; how it was run: as §2
[12] = Prodrug solubility in Labrasol; assay type: ADME
[13] = Prodrug solubility in solutol; assay type: ADME
[14] = Prodrug solubility in capmul; assay type: ADME
[15] = Prodrug solubility in PEG400; assay type: ADME

CCOc1cc(NC(=O)C2(NC(=O)c3ccc4c(C5CCCC5)c(-c5ncc(Cl)cn5)n(C)c4c3)CCC2)ccc1/C=C/C(=O)OC(=O)C[C@H](O)C(=O)O
t1/2 (Liver microsome [1]): 5.57 h
t1/2 (Liver microsome [2]): 7.92 h

CCOc1cc(NC(=O)C2(NC(=O)c3ccc4c(C5CCCC5)c(-c5ncc(Cl)cn5)n(C)c4c3)CCC2)ccc1/C=C/C(=O)N[C@@H](CC(=O)O)C(N)=O
t1/2 [3]: 0.067 h
t1/2 [4]: > 5 h

CCOc1cc(NC(=O)C2(NC(=O)c3ccc4c(C5CCCC5)c(-c5ncc(Cl)cn5)n(C)c4c3)CCC2)ccc1/C=C/C(=O)N[C@@H](CCC(=O)O)C(N)=O
t1/2 [3]: 4.23 h
t1/2 [4]: 0.533 h

CCOc1cc(NC(=O)C2(NC(=O)c3ccc4c(C5CCCC5)c(-c5ncc(Cl)cn5)n(C)c4c3)CCC2)ccc1/C=C/C(=O)N[C@@H](CCCNC(=N)N)C(N)=O
t1/2 [4]: 0.467 h

CCOc1cc(NC(=O)C2(NC(=O)c3ccc4c(C5CCCC5)c(-c5ncc(Cl)cn5)n(C)c4c3)CCC2)ccc1/C=C/C(=O)OCC[N+](C)(C)C.[Br-]
t1/2 [4]: 0.417 h
t1/2 (Liver microsome [1]): > 5 h
t1/2 (Liver microsome [2]): 1.73 h

CCOc1cc(NC(=O)C2(NC(=O)c3ccc4c(C5CCCC5)c(-c5ncc(Cl)cn5)n(C)c4c3)CCC2)ccc1/C=C/C(=O)NCCO
t1/2 (Liver microsome [1]): 1.63 h
t1/2 (Liver microsome [2]): 1.48 h

CCOc1cc(NC(=O)C2(NC(=O)c3ccc4c(C5CCCC5)c(-c5ncc(Cl)cn5)n(C)c4c3)CCC2)ccc1/C=C/C(=O)N(C)CCO
t1/2 (Liver microsome [1]): 1.3 h
t1/2 (Liver microsome [2]): 2.25 h

CCOc1cc(NC(=O)C2(NC(=O)c3ccc4c(C5CCCC5)c(-c5ncc(Cl)cn5)n(C)c4c3)CCC2)ccc1/C=C/C(=O)OCC(=O)O
t1/2 (Liver microsome [1]): 3.1 h
t1/2 (Liver microsome [2]): 1.17 h

CCOC(=O)/C=C/c1ccc(NC(=O)C2(NC(=O)c3ccc4c(C5CCCC5)c(-c5ncc(Cl)cn5)n(C)c4c3)CCC2)cc1OCC
t1/2 (Plasma [5]): > 5 h
t1/2 [3]: > 5 h
t1/2 [4]: 0.333 h
t1/2 (Liver microsome [1]): > 5 h
t1/2 [6]: > 5 h
t1/2 (Plasma [7]): 8.18 h
t1/2 (Liver microsome [2]): 3.07 h
t1/2 (Intestine): > 5 h

CCCOC(=O)/C=C/c1ccc(NC(=O)C2(NC(=O)c3ccc4c(C5CCCC5)c(-c5ncc(Cl)cn5)n(C)c4c3)CCC2)cc1OCC
t1/2 (Plasma [5]): > 5 h
t1/2 [3]: > 5 h
t1/2 [4]: 2.23 h
t1/2 (Liver microsome [1]): > 5 h
t1/2 [6]: > 5 h
t1/2 (Plasma [7]): 15.2 h
t1/2 (Liver microsome [2]): 0.35 h
t1/2 (Intestine): > 5 h

CCOc1cc(NC(=O)C2(NC(=O)c3ccc4c(C5CCCC5)c(-c5ncc(Cl)cn5)n(C)c4c3)CCC2)ccc1/C=C/C(=O)OCCC(C)C
t1/2 (Plasma [5]): 6.18 h
t1/2 [3]: > 5 h
t1/2 [4]: 1.43 h
t1/2 (Liver microsome [1]): > 5 h
t1/2 [6]: > 5 h
t1/2 (Plasma [7]): 18.02 h
t1/2 (Liver microsome [2]): 1.42 h
t1/2 (Intestine): > 5 h

CCCCCCOC(=O)/C=C/c1ccc(NC(=O)C2(NC(=O)c3ccc4c(C5CCCC5)c(-c5ncc(Cl)cn5)n(C)c4c3)CCC2)cc1OCC
Cmax (Rattus norvegicus [8]): 200 nM
AUC (Rattus norvegicus [9]): 3.2 µM·h
t1/2 [4]: 0.883 h
t1/2 (Liver microsome [1]): 17.88 h
Cmax [10]: 400 nM
t1/2 (Liver microsome [2]): 12.7 h
AUC [11]: 2.2 µM·h

CCOc1cc(NC(=O)C2(NC(=O)c3ccc4c(C5CCCC5)c(-c5ncc(Cl)cn5)n(C)c4c3)CCC2)ccc1/C=C/C(=O)OCC(Cl)(Cl)Cl
t1/2 (Plasma [5]): > 5 h
t1/2 [3]: > 5 h
t1/2 [4]: 1.75 h
t1/2 (Liver microsome [1]): > 5 h
t1/2 [6]: > 5 h
t1/2 (Plasma [7]): 1.3 h
t1/2 (Liver microsome [2]): 0.233 h
t1/2 (Intestine): > 5 h

CCOc1cc(NC(=O)C2(NC(=O)c3ccc4c(C5CCCC5)c(-c5ncc(Cl)cn5)n(C)c4c3)CCC2)ccc1/C=C/C(=O)OCc1ccccc1
t1/2 (Plasma [5]): > 5 h
t1/2 [3]: > 5 h
t1/2 [4]: 1.83 h
t1/2 (Liver microsome [1]): > 5 h
t1/2 [6]: > 5 h
t1/2 (Plasma [7]): 2.23 h
t1/2 (Liver microsome [2]): 2.17 h
t1/2 (Intestine): > 5 h

CCOc1cc(NC(=O)C2(NC(=O)c3ccc4c(C5CCCC5)c(-c5ncc(Cl)cn5)n(C)c4c3)CCC2)ccc1/C=C/C(=O)OCCOc1ccccc1
t1/2 (Liver microsome [1]): > 5 h
t1/2 (Liver microsome [2]): 16.5 h

CCOc1cc(NC(=O)C2(NC(=O)c3ccc4c(C5CCCC5)c(-c5ncc(Cl)cn5)n(C)c4c3)CCC2)ccc1/C=C/C(=O)OCCOCCOC
solubility [12]: < 30 mg/mL
Cmax (Rattus norvegicus [8]): 4600 nM
AUC (Rattus norvegicus [9]): 23.1 µM·h
t1/2 (Liver microsome [1]): 0.85 h
Cmax [10]: 30 nM
solubility [13]: < 100 mg/mL
t1/2 (Liver microsome [2]): 1.07 h
solubility [14]: < 60 mg/mL
AUC [11]: 0.1 µM·h

CCOc1cc(NC(=O)C2(NC(=O)c3ccc4c(C5CCCC5)c(-c5ncc(Cl)cn5)n(C)c4c3)CCC2)ccc1/C=C/C(=O)OCCNN1CCCC1
solubility [12]: < 100 mg/mL
Cmax (Rattus norvegicus [8]): 6100 nM
AUC (Rattus norvegicus [9]): 25.6 µM·h
t1/2 (Liver microsome [1]): 0.683 h
Cmax [10]: 40 nM
solubility [13]: < 100 mg/mL
t1/2 (Liver microsome [2]): 0.783 h
solubility [14]: < 100 mg/mL
AUC [11]: 0.06 µM·h

CCOc1cc(NC(=O)C2(NC(=O)c3ccc4c(C5CCCC5)c(-c5ncc(Cl)cn5)n(C)c4c3)CCC2)ccc1/C=C/C(=O)OCOC(=O)C(C)(C)C
Cmax (Rattus norvegicus [8]): 1700 nM
AUC (Rattus norvegicus [9]): 19.6 µM·h
t1/2 [4]: < 0.033 h
t1/2 (Liver microsome [1]): 4.12 h
Cmax [10]: 40 nM
t1/2 (Liver microsome [2]): 5.6 h
AUC [11]: 0.3 µM·h

CCOc1cc(NC(=O)C2(NC(=O)c3ccc4c(C5CCCC5)c(-c5ncc(Cl)cn5)n(C)c4c3)CCC2)ccc1/C=C/C(=O)OCC(=O)OC
t1/2 (Liver microsome [1]): 2.1 h
t1/2 (Liver microsome [2]): 2.08 h

CCOC(=O)COC(=O)/C=C/c1ccc(NC(=O)C2(NC(=O)c3ccc4c(C5CCCC5)c(-c5ncc(Cl)cn5)n(C)c4c3)CCC2)cc1OCC
t1/2 (Liver microsome [1]): 1.6 h
t1/2 (Liver microsome [2]): 2.45 h

CCCCOC(=O)COC(=O)/C=C/c1ccc(NC(=O)C2(NC(=O)c3ccc4c(C5CCCC5)c(-c5ncc(Cl)cn5)n(C)c4c3)CCC2)cc1OCC
t1/2 (Liver microsome [1]): 5.98 h
t1/2 (Liver microsome [2]): 15.8 h

CCOc1cc(NC(=O)C2(NC(=O)c3ccc4c(C5CCCC5)c(-c5ncc(Cl)cn5)n(C)c4c3)CCC2)ccc1/C=C/C(=O)OCC(=O)OCc1ccccc1
t1/2 (Plasma [5]): > 5 h
t1/2 [3]: 1.63 h
t1/2 [4]: 3.03 h
t1/2 (Liver microsome [1]): 26.15 h
t1/2 [6]: > 5 h
t1/2 (Plasma [7]): 6.6 h
t1/2 (Liver microsome [2]): 2.2 h
t1/2 (Intestine): > 5 h

CCOc1cc(NC(=O)C2(NC(=O)c3ccc4c(C5CCCC5)c(-c5ncc(Cl)cn5)n(C)c4c3)CCC2)ccc1/C=C/C(=O)OCC(=O)OCc1ccc(Cl)cc1
t1/2 (Liver microsome [1]): 5.62 h
t1/2 (Liver microsome [2]): 11.4 h

CCOc1cc(NC(=O)C2(NC(=O)c3ccc4c(C5CCCC5)c(-c5ncc(Cl)cn5)n(C)c4c3)CCC2)ccc1/C=C/C(=O)OCC(N)=O
solubility [12]: > 200 mg/mL
Cmax (Rattus norvegicus [8]): 4400 nM
AUC (Rattus norvegicus [9]): 16.7 µM·h
t1/2 [4]: 0.6 h
t1/2 (Liver microsome [1]): 0.983 h
Cmax [10]: 40 nM
solubility [13]: 200 mg/mL (≈ 286 mM)
t1/2 (Liver microsome [2]): 0.383 h
solubility [14]: < 200 mg/mL
solubility [15]: > 200 mg/mL
AUC [11]: 0.13 µM·h

CCOc1cc(NC(=O)C2(NC(=O)c3ccc4c(C5CCCC5)c(-c5ncc(Cl)cn5)n(C)c4c3)CCC2)ccc1/C=C/C(=O)OCC(=O)NC
solubility [12]: 200 mg/mL (≈ 280 mM)
t1/2 (Liver microsome [1]): 0.567 h
solubility [13]: < 200 mg/mL
t1/2 (Liver microsome [2]): 0.5 h
solubility [14]: < 200 mg/mL
solubility [15]: > 200 mg/mL

CCCN(C)C(=O)COC(=O)/C=C/c1ccc(NC(=O)C2(NC(=O)c3ccc4c(C5CCCC5)c(-c5ncc(Cl)cn5)n(C)c4c3)CCC2)cc1OCC
solubility [12]: < 200 mg/mL
t1/2 (Liver microsome [1]): 0.317 h
solubility [13]: < 200 mg/mL
t1/2 (Liver microsome [2]): 0.317 h
solubility [14]: < 200 mg/mL
solubility [15]: < 200 mg/mL

CCOc1cc(NC(=O)C2(NC(=O)c3ccc4c(C5CCCC5)c(-c5ncc(Cl)cn5)n(C)c4c3)CCC2)ccc1/C=C/C(=O)OCC(=O)N(C)C(C)C
solubility [12]: < 200 mg/mL
t1/2 (Liver microsome [1]): 0.65 h
solubility [13]: < 200 mg/mL
t1/2 (Liver microsome [2]): 0.267 h
solubility [14]: < 200 mg/mL
solubility [15]: > 200 mg/mL

CCOc1cc(NC(=O)C2(NC(=O)c3ccc4c(C5CCCC5)c(-c5ncc(Cl)cn5)n(C)c4c3)CCC2)ccc1/C=C/C(=O)OCC(=O)N1CCCC1
solubility [12]: 200 mg/mL (≈ 265 mM)
t1/2 (Liver microsome [1]): 1.65 h
solubility [13]: 200 mg/mL (≈ 265 mM)
t1/2 (Liver microsome [2]): 1.47 h
solubility [14]: < 200 mg/mL
solubility [15]: > 200 mg/mL
